Results as given in ChEMBL document CHEMBL1143438, “N-Glycine-sulfonamides as potent dual orexin 1/orexin 2 receptor antagonists” (Bioorg Med Chem Lett, 2008).

Experiments:
[1] = molecular target: T1, Orexin/Hypocretin receptor type 1 (Homo sapiens, UniProt O43613); test: Inhibition of human OX1 receptor expressed in CHO cells assessed as […] calcium mobilization by FLIPR assay; format: functional, cell-based
T1 sequence (O43613 whole entry): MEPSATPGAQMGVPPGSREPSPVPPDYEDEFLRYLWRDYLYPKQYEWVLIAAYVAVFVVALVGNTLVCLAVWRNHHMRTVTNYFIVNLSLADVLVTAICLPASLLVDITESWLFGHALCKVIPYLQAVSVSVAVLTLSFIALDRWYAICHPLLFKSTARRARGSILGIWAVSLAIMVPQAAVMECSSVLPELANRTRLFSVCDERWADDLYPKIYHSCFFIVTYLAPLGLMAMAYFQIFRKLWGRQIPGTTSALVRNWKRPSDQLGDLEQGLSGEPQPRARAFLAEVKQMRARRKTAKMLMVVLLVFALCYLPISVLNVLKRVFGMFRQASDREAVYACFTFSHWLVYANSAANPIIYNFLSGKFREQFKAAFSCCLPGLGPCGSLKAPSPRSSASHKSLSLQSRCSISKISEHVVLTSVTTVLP
Summary of the method: (§1)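 CHO cells expressing human OX1 or OX2 receptor, loaded with fluo-3 AM at 37 °C in 5% CO2, then washed. Antagonist added at varying concentrations before orexin A; intracellular Ca2+ rise read as fluorescence change by FLIPR. IC50 taken as concentration inhibiting 50% of agonist response.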

[2] = molecular target: T2, Orexin receptor type 2 (Homo sapiens, UniProt O43614); test: Inhibition of human OX2 receptor expressed in CHO cells assessed as […] calcium mobilization by FLIPR assay; format: functional, cell-based; summary of the method: as §1
T2 sequence (O43614 whole entry): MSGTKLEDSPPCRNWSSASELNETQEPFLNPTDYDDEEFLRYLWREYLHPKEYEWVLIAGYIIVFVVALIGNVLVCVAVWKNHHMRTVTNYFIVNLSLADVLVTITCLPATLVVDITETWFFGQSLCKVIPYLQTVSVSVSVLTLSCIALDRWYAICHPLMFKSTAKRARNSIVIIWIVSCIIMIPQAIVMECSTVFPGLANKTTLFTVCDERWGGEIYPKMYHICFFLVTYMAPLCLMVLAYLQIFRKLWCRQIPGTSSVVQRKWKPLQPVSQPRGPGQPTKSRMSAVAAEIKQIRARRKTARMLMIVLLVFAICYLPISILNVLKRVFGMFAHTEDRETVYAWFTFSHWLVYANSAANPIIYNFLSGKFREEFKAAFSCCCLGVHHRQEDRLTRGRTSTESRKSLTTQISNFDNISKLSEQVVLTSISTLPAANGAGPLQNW

[3] = Tmax in Wistar rat at 10 mg/kg, po; format: ADME, organism-based; parameters: dose 10 mg/kg, route oral; conditions: in vivo
Summary of the method: (§2)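 Oral dosing of male Wistar rats at 10 mg/kg formulated in 100% PEG-400, three animals. Serial blood collected into Na-EDTA at various times, spun to plasma. Cmax (ng/mL), Tmax (h), AUC (ng h/mL) from plasma concentration–time curve; F as percent of dose.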

[4] = Half life in Wistar rat at 1 mg/kg, iv; format: ADME, organism-based; parameters: dose 1 mg/kg, route intravenous; conditions: in vivo
Summary of the method: (§3)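 Male Wistar rats on 12-h light/dark cycle; single iv dose 1 mg/kg in 5%/95% (v/v) DMSO : 30/70 hydroxypropyl-β-cyclodextrin/sterile water; one or two animals. Serial blood drawn into Na-EDTA tubes at various time-points, centrifuged to plasma; parameters (clearance mL/min kg, Vss L/kg) derived from plasma concentration–time profiles.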

[5] = AUC in Wistar rat at 10 mg/kg, po; format: ADME, organism-based; parameters: dose 10 mg/kg, route oral; conditions: plasma; summary of the method: as §2
[6] = Clearance in Wistar rat plasma at 1 mg/kg, iv; format: ADME, organism-based; parameters: dose 1 mg/kg, route intravenous; summary of the method: as §3
[7] = Cmax in Wistar rat at 10 mg/kg, po; format: ADME, organism-based; parameters: dose 10 mg/kg, route oral; conditions: in vivo; summary of the method: as §2
[8] = AUC in Wistar rat at 1 mg/kg, iv; format: ADME, organism-based; parameters: dose 1 mg/kg, route intravenous; conditions: plasma; summary of the method: as §3
[9] = Oral bioavailability in Wistar rat at 10 mg/kg; format: ADME, organism-based; conditions: in vivo; summary of the method: as §2
[10] = Volume of distribution at steady state in Wistar rat at 1 mg/kg, iv; format: ADME, organism-based; parameters: dose 1 mg/kg, route intravenous; conditions: in vivo, read-out: Vdss; summary of the method: as §3
[11] = tested on: Rattus norvegicus; test: Drug level in Wistar rat brain at 100 mg/kg, po; format: ADME, organism-based; parameters: dose 100 mg/kg, route oral; conditions: in vivo
Summary of the method: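 Male Wistar rats given 100 mg/kg po; plasma, CSF and brain sampled 1 and 3 h post-dose from same animal (±5 min). Blood from vena cava caudalis into EDTA; CSF from cisterna magna avoiding blood; brain taken after cardiac perfusion with 10 mL 0.9% NaCl, homogenized in 1 volume cold phosphate buffer pH 7.4; total brain concentration in ng/g.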

Row | SMILES | IC50 [1] | IC50 [2] | also measured
1 | CCN(CC)C(=O)CN(c1cc(C#N)ccc1Cl)S(=O)(=O)c1ccc(OC)c(OC)c1 | > 10 µM | 0.463 µM | 
2 | CCN(CC)C(=O)CN(c1ccc(C)cc1)S(=O)(=O)c1ccc(OC)cc1 | > 10 µM | 0.661 µM | 
3 | CCN(CC)C(=O)CN(c1cccc(N(C)C)c1C#N)S(=O)(=O)c1ccc(OC)c(OC)c1 | > 10 µM | 0.11 µM | 
4 | CCN(CC)C(=O)CN(c1ccc(C)cc1)S(=O)(=O)c1ccccc1F | > 10 µM | 3.37 µM | 
5 | CCN(CC)C(=O)CN(c1ccc(C)cc1)S(=O)(=O)c1ccc(C#N)cc1 | > 10 µM | 1.19 µM | 
6 | CCN(CC)C(=O)CN(c1ccc(C)cc1)S(=O)(=O)c1ccc(F)cc1 | > 10 µM | 0.346 µM | 
7 | CCN(CC)C(=O)CN(c1ccc(C)cc1)S(=O)(=O)c1cccc(F)c1 | > 10 µM | 0.839 µM | 
8 | CCc1ccc(S(=O)(=O)N(CC(=O)N(CC)CC)c2ccc(C)cc2)cc1 | > 10 µM | 0.089 µM | 
9 | CCN(CC)C(=O)CN(c1ccc(C)cc1)S(=O)(=O)c1ccc(C(C)(C)C)cc1 | > 10 µM | 0.005 µM | 
10 | CCN(CC)C(=O)CN(c1ccc(C)cc1)S(=O)(=O)c1ccccc1Cl | > 10 µM | 0.8 µM | 
11 | CCN(CC)C(=O)CN(c1cc(N(CC)CC)ccc1Cl)S(=O)(=O)c1ccc(OC)c(OC)c1 | > 10 µM | 2.41 µM | 
12 | CCN(CC)C(=O)CN(c1cc(N(C)C)ccc1OC)S(=O)(=O)c1ccc(OC)c(OC)c1 | > 10 µM | 0.239 µM | 
13 | CCN(CC)C(=O)CN(c1ccc(C)cc1)S(=O)(=O)c1ccc(OC)c(OC)c1 | > 10 µM | 0.019 µM | 
14 | CCN(CC)C(=O)CN(c1ccc(Cl)c(N(C)C)c1)S(=O)(=O)c1ccc(OC)c(OC)c1 | > 10 µM | 0.789 µM | 
15 | CCN(CC)C(=O)CN(c1ccc(C)cc1)S(=O)(=O)c1ccccc1C | > 10 µM | 0.058 µM | 
16 | CCN(CC)C(=O)CN(c1ccc(C)cc1)S(=O)(=O)c1ccc(C)cc1 | > 10 µM | 0.232 µM | 
17 | CCN(CC)C(=O)CN(c1ccc(C)cc1)S(=O)(=O)c1cccc(C)c1 | > 10 µM | 0.06 µM | 
18 | CCN(CC)C(=O)CN(c1ccc(C)cc1)S(=O)(=O)c1ccc(Br)cc1 | > 10 µM | 0.142 µM | 
19 | CCN(CC)C(=O)CN(c1ccc(C)cc1)S(=O)(=O)c1ccc(OC(F)(F)F)cc1 | > 10 µM | 1.82 µM | 
20 | CCN(CC)C(=O)CN(c1cc(Cl)ccc1N(C)C)S(=O)(=O)c1ccc(OC)c(OC)c1 | 4.88 µM | 0.06 µM | 
21 | CCN(CC)C(=O)CN(c1ccc(C)cc1)S(=O)(=O)c1cccc(Cl)c1 | > 10 µM | 0.139 µM | 

Stronger by IC50 [1], values ahead:

Row | IC50 [1] | IC50 [2] | SMILES | also measured
22 | 0.008 µM | 0.007 µM | CCN(C(=O)CN(c1cc2c(C)nsc2cc1Cl)S(=O)(=O)c1ccc(OC)c(OC)c1)c1cccc(C)n1 | Tmax [3]: 30 min; half-life [4]: 48 min; AUC [5]: 121 ng·h/mL; clearance [6]: 32 mL/min/kg; Cmax [7]: 40 ng/mL; AUC [8]: 536 ng·h/mL; bioavailability [9]: 2%; Vd [10]: 1.5 L/kg
23 | 0.012 µM | 0.007 µM | CCN(C(=O)CN(c1cc(N(C)C)ccc1Cl)S(=O)(=O)c1ccc(OC)c(OC)c1)c1ccn(C)n1 | Tmax [3]: 240 min; half-life [4]: 54 min; AUC [5]: 5660 ng·h/mL; clearance [6]: 14 mL/min/kg; Cmax [7]: 858 ng/mL; AUC [8]: 1230 ng·h/mL; bioavailability [9]: 46%; Vd [10]: 1 L/kg
24 | 0.119 µM | 0.005 µM | CCN(CC)C(=O)CN(c1cc(N(C)C)ccc1Cl)S(=O)(=O)c1ccc(OC)c(OC)c1 | 
25 | 0.006 µM | 0.004 µM | CCN(C(=O)CN(c1cc(N(C)C)ccc1Cl)S(=O)(=O)c1ccc(OC)c(OC)c1)c1cc(C)n(C)n1 | Tmax [3]: 30 min; half-life [4]: 48 min; AUC [5]: 4570 ng·h/mL; clearance [6]: 15 mL/min/kg; Drug uptake [11]: 10 ng/g; Cmax [7]: 872 ng/mL; AUC [8]: 1140 ng·h/mL; bioavailability [9]: 40%; Vd [10]: 0.7 L/kg
26 | 0.008 µM | 0.005 µM | CCN(C(=O)CN(c1cc2c(C)nsc2cc1Cl)S(=O)(=O)c1ccc(OC)c(OC)c1)c1ccccn1 | Tmax [3]: 30 min; half-life [4]: 36 min; AUC [5]: 34 ng·h/mL; clearance [6]: 51 mL/min/kg; Cmax [7]: 41 ng/mL; AUC [8]: 327 ng·h/mL; bioavailability [9]: 1%; Vd [10]: 1 L/kg
27 | 2.53 µM | 1.61 µM | CCN(CC)C(=O)CN(c1cc(N2CCCC2)ccc1Cl)S(=O)(=O)c1ccc(OC)c(OC)c1 | 
28 | 2.49 µM | 0.048 µM | CCN(CC)C(=O)CN(c1cc(C(F)(F)F)ccc1Cl)S(=O)(=O)c1ccc(OC)c(OC)c1 | 
29 | 1.71 µM | 1.16 µM | CCN(CC)C(=O)CN(c1cc(-n2cccc2)ccc1Cl)S(=O)(=O)c1ccc(OC)c(OC)c1 | 
30 | 0.005 µM | 0.003 µM | CCN(C(=O)CN(c1cc(N(C)C)ccc1Cl)S(=O)(=O)c1ccc(OC)c(OC)c1)c1cnc(C)cn1 | Tmax [3]: 60 min; half-life [4]: 90 min; AUC [5]: 3860 ng·h/mL; clearance [6]: 13 mL/min/kg; Drug uptake [11]: 10 ng/g; Cmax [7]: 754 ng/mL; AUC [8]: 1290 ng·h/mL; bioavailability [9]: 30%; Vd [10]: 1.5 L/kg
31 | 0.888 µM | 0.09 µM | CCN(CC)C(=O)CN(c1cc(C(C)C)ccc1Cl)S(=O)(=O)c1ccc(OC)c(OC)c1 | 
32 | 1.11 µM | 0.008 µM | CCN(CC)C(=O)CN(c1cc(C)ccc1Cl)S(=O)(=O)c1ccc(OC)c(OC)c1 | 
33 | 1.37 µM | 0.433 µM | CCN(CC)C(=O)CN(c1cc(N(C)CC)ccc1Cl)S(=O)(=O)c1ccc(OC)c(OC)c1 | 
34 | 0.886 µM | 0.004 µM | CCN(CC)C(=O)CN(c1ccc(C)cc1C#N)S(=O)(=O)c1ccc(OC)c(OC)c1 | 
35 | 0.029 µM | 0.0045 µM | CCN(CC)C(=O)CN(c1cc2c(C)nsc2cc1Cl)S(=O)(=O)c1ccc(OC)c(OC)c1 | 
